What was measured:
Format in all cases: functional
[1] = Growth inhibition of human UO31 cells at 10 uM after 48 hrs by SRB assay relative to control; conditions: UO-31, 48 h, read-out: GI
Procedure, shortened: (§1)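 Primary screen across the full NCI 60 human tumour cell line panel, which covers nine tumour subpanels. A single dose of 10 μM was applied to each line, and growth was recorded for each cell line.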

[2] = Growth inhibition of human SF539 cells at 10 uM after 48 hrs by SRB assay relative to control; conditions: SF-539, 48 h, read-out: GI
Procedure, shortened: (§2)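 NCI 60-cell-line panel, nine tumor subpanels; compounds tested at a single dose of 10 μM in the primary screen.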

[3] = Growth inhibition of human renal cancer cells after 48 hrs by SRB assay; conditions: Cancer cell lines
Procedure, shortened: (§3)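 Follow-up NCI panel testing over a 5-log dose range for each cell line. GI50, TGI and LC50 were monitored, with 5-fluorouracil run as the positive control. Values are grouped by tumour subpanel.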

[4] = Growth inhibition of human SK-MEL-28 cells at 10 uM after 48 hrs by SRB assay relative to control; conditions: SK-MEL-28, 48 h, read-out: GI; procedure, shortened: as §1
[5] = Growth inhibition of human HOP92 cells at 10 uM after 48 hrs by SRB assay relative to control; conditions: HOP-92, 48 h, read-out: GI; procedure, shortened: as §2
[6] = Growth inhibition of human MOLT4 cells at 10 uM after 48 hrs by SRB assay relative to control; conditions: MOLT-4, 48 h, read-out: GI; procedure, shortened: as §2
[7] = Growth inhibition of human SK-MEL-2 cells at 10 uM after 48 hrs by SRB assay relative to control; conditions: SK-MEL-2, 48 h, read-out: GI; procedure, shortened: as §1
[8] = Growth inhibition of human T47D cells at 10 uM after 48 hrs by SRB assay relative to control; conditions: read-out: GI; procedure, shortened: as §1
[9] = Growth inhibition of human breast cancer cells after 48 hrs by SRB assay; conditions: Cancer cell lines; procedure, shortened: as §3
[10] = Growth inhibition of human HT-29 cells at 10 uM after 48 hrs by SRB assay relative to control; conditions: HT-29, 48 h, read-out: GI; procedure, shortened: as §2
[11] = Growth inhibition of human LOXIMVI cells at 10 uM after 48 hrs by SRB assay relative to control; conditions: LOX IMVI, read-out: GI; procedure, shortened: as §2
[12] = Growth inhibition of human NCI-H460 cells at 10 uM after 48 hrs by SRB assay relative to control; conditions: NCI-H460, 48 h, read-out: GI; procedure, shortened: as §2
[13] = Growth inhibition of human HL-60(TB) cells at 10 uM after 48 hrs by SRB assay relative to control; conditions: HL-60, 48 h, read-out: GI
Procedure, shortened: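 NCI disease-oriented human tumour cell line screen: primary single-dose assay at 10 μM across the full 60-cell-line panel spanning nine tumour subpanels.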

[14] = Growth inhibition of human UACC62 cells at 10 uM after 48 hrs by SRB assay relative to control; conditions: UACC-62, 48 h, read-out: GI; procedure, shortened: as §1
[15] = Growth inhibition of human K562 cells at 10 uM after 48 hrs by SRB assay relative to control; conditions: K562, 48 h, read-out: GI; procedure, shortened: as §2
[16] = Growth inhibition of human NCI/ADR-RES cells at 10 uM after 48 hrs by SRB assay relative to control; conditions: read-out: GI; procedure, shortened: as §2
[17] = Growth inhibition of human U251 cells at 10 uM after 48 hrs by SRB assay relative to control; conditions: U-251, 48 h, read-out: GI; procedure, shortened: as §1
[18] = Growth inhibition of human HCT116 cells at 10 uM after 48 hrs by SRB assay relative to control; conditions: HCT-116, 48 h, read-out: GI; procedure, shortened: as §2
[19] = Growth inhibition of human RXF393 cells at 10 uM after 48 hrs by SRB assay relative to control; conditions: RXF 393, 48 h, read-out: GI; procedure, shortened: as §2
[20] = Growth inhibition of human NCI-H23 cells at 10 uM after 48 hrs by SRB assay relative to control; conditions: NCI-H23, 48 h, read-out: GI; procedure, shortened: as §2
[21] = Growth inhibition of human melanoma cells after 48 hrs by SRB assay; conditions: Melanoma cell; procedure, shortened: as §3
[22] = Growth inhibition of human Hs 578T cells at 10 uM after 48 hrs by SRB assay relative to control; conditions: read-out: GI; procedure, shortened: as §2
[23] = Growth inhibition of human A549 cells at 10 uM after 48 hrs by SRB assay relative to control; conditions: A549, 48 h, read-out: GI; procedure, shortened: as §2
[24] = Growth inhibition of human MDA-MB-231 cells at 10 uM after 48 hrs by SRB assay relative to control; conditions: MDA-MB-231, 48 h, read-out: GI; procedure, shortened: as §2
[25] = Growth inhibition of human Caki1 cells at 10 uM after 48 hrs by SRB assay relative to control; conditions: CAKI-1, 48 h, read-out: GI; procedure, shortened: as §2
[26] = Growth inhibition of human OVCAR8 cells at 10 uM after 48 hrs by SRB assay relative to control; conditions: OVCAR-8, 48 h, read-out: GI; procedure, shortened: as §2
[27] = Growth inhibition of human colon cancer cells after 48 hrs by SRB assay; conditions: Cancer cell lines; procedure, shortened: as §3
[28] = Growth inhibition of human non-small cell lung cancer cells after 48 hrs by SRB assay; conditions: Cancer cell lines; procedure, shortened: as §3
Cancer cell lines [29] = assay: Potency index, ratio of 5-fluorouracil GI50 to compound GI50 for human prostate cancer cells
Procedure, shortened: (§4)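 GI50 for each cell line came from NCI panel testing over a 5-log dose range, with 5-fluorouracil tested alongside as the reference drug. The index relates the 5-fluorouracil GI50 to the compound GI50 within each tumour subpanel.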

[30] = Growth inhibition of human 786-0 cells at 10 uM after 48 hrs by SRB assay relative to control; conditions: 786-0, 48 h, read-out: GI; procedure, shortened: as §2
Cancer cell lines [31] = assay: Potency index, ratio of 5-fluorouracil GI50 to compound GI50 for human renal cancer cells; procedure, shortened: as §4
[32] = Growth inhibition of human OVCAR5 cells at 10 uM after 48 hrs by SRB assay relative to control; conditions: OVCAR-5, 48 h, read-out: GI; procedure, shortened: as §2
[33] = Growth inhibition of human BT549 cells at 10 uM after 48 hrs by SRB assay relative to control; conditions: BT-549, 48 h, read-out: GI; procedure, shortened: as §2
[34] = Growth inhibition of human SN12C cells at 10 uM after 48 hrs by SRB assay relative to control; conditions: read-out: GI; procedure, shortened: as §1
[35] = Growth inhibition of human HOP62 cells at 10 uM after 48 hrs by SRB assay relative to control; conditions: HOP-62, 48 h, read-out: GI; procedure, shortened: as §2
[36] = Growth inhibition of human ovarian cancer cells after 48 hrs by SRB assay; conditions: Cancer cell lines; procedure, shortened: as §3
Cancer cell lines [37] = assay: Potency index, ratio of 5-fluorouracil GI50 to compound GI50 for human non-small cell lung cancer cells; procedure, shortened: as §4

Compound: COc1ccc(-n2c(SCc3cc(OC)c(OC)c(OC)c3)nc3ccc(C)cc3c2=O)cc1
- inhibition of growth at 10 µM [1]: 52.8%
- inhibition of growth at 10 µM [2]: 22.3%
- GI50 [3]: 39.7 µM
- LC50 [3]: > 100 µM
- TGI [3]: 88.1 µM
- inhibition of growth at 10 µM [4]: 26%
- inhibition of growth at 10 µM [5]: < 10%
- inhibition of growth at 10 µM [6]: 44%
- inhibition of growth at 10 µM [7]: 35.3%
- inhibition of growth at 10 µM [8]: 32.2%
- GI50 [9]: 5.3 µM
- LC50 [9]: > 100 µM
- TGI [9]: 91.4 µM
- inhibition of growth at 10 µM [10]: 78.1%
- inhibition of growth at 10 µM [11]: 37%
- inhibition of growth at 10 µM [12]: 26.2%
- inhibition of growth at 10 µM [13]: 68.9%
- inhibition of growth at 10 µM [14]: 43.3%
- inhibition of growth at 10 µM [15]: 83.1%
- inhibition of growth at 10 µM [16]: 54.2%
- inhibition of growth at 10 µM [17]: 30.9%
- inhibition of growth at 10 µM [18]: 65.1%
- inhibition of growth at 10 µM [19]: 47.2%
- inhibition of growth at 10 µM [20]: 30.1%
- GI50 [21]: 19.7 µM
- LC50 [21]: > 100 µM
- TGI [21]: 89.4 µM
- inhibition of growth at 10 µM [22]: 22.3%
- inhibition of growth at 10 µM [23]: 49%
- inhibition of growth at 10 µM [24]: 40.3%
- inhibition of growth at 10 µM [25]: 45.8%
- inhibition of growth at 10 µM [26]: 15.8%
- GI50 [27]: 18.2 µM
- LC50 [27]: > 100 µM
- TGI [27]: > 100 µM
- GI50 [28]: 34.5 µM
- LC50 (concentration killing 50% of cells) [28]: > 100 µM
- TGI [28]: > 100 µM
- RatioGI50 (Cancer cell lines [29]): 2 - 10
- inhibition of growth at 10 µM [30]: 15.9%
- RatioGI50 (Cancer cell lines [31]): 2 - 10
- inhibition of growth at 10 µM [32]: 19.4%
- inhibition of growth at 10 µM [33]: 28.6%
- inhibition of growth at 10 µM [34]: 17.8%
- inhibition of growth at 10 µM [35]: 34.8%
- GI50 [36]: 46.9 µM
- LC50 (50% lethal concentration) [36]: > 100 µM
- RatioGI50 (Cancer cell lines [37]): 2 - 10
